According to ChEMBL document CHEMBL3627671, “Novel derivatives of nitro-substituted salicylic acids: Synthesis, antimicrobial activity and cytotoxicity” (Bioorg Med Chem, 2015):
Converted amounts (≈) assume the structure as drawn.

Columns and labels:
[1] = system: Mycobacterium tuberculosis; experiment: Antimycobacterial activity against Mycobacterium tuberculosis H37Rv 331/88 after 14 days; format: functional; settings: H37Rv 331/88, 336 h
[2] = system: Mycobacterium tuberculosis; experiment: Antimycobacterial activity against Mycobacterium tuberculosis H37Rv 331/88 after 21 days; format: functional; settings: H37Rv 331/88, 504 h
[3] = system: Mycobacterium avium; experiment: Antimycobacterial activity against Mycobacterium avium 330/80 after 14 days; format: functional; settings: 330/80, 336 h
[4] = system: Mycobacterium avium; experiment: Antimycobacterial activity against Mycobacterium avium 330/80 after 21 days; format: functional; settings: 330/80, 504 h
[5] = system: Mycobacterium kansasii; experiment: Antimycobacterial activity against Mycobacterium kansasii 235/80 after 7 days; format: functional; settings: 235/80, 168 h
Outline: (§1)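 Šula's semisynthetic medium micromethod at 37 °C, read after 7, 14 and 21 days. The 1.0 McFarland suspension was diluted 10^-4. MIC determined. 6509/96 is a clinical isolate.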

[6] = system: Mycobacterium kansasii; experiment: Antimycobacterial activity against Mycobacterium kansasii 235/80 after 14 days; format: functional; settings: 235/80, 336 h; outline: as §1
[7] = system: Mycobacterium kansasii; experiment: Antimycobacterial activity against Mycobacterium kansasii 235/80 after 21 days; format: functional; settings: 235/80, 504 h; outline: as §1
[8] = system: Mycobacterium kansasii; experiment: Antimycobacterial activity against Mycobacterium kansasii 6509/96 after 7 days; format: functional; settings: 6509/96, 168 h; outline: as §1
[9] = system: Mycobacterium kansasii; experiment: Antimycobacterial activity against Mycobacterium kansasii 6509/96 after 14 days; format: functional; settings: 6509/96, 336 h; outline: as §1
[10] = system: Mycobacterium kansasii; experiment: Antimycobacterial activity against Mycobacterium kansasii 6509/96 after 21 days; format: functional; settings: 6509/96, 504 h; outline: as §1
[11] = system: Staphylococcus aureus; experiment: Antibacterial activity against Staphylococcus aureus CCM 4516/08 after 24 hrs by microdilution broth method; format: functional; settings: CCM 4516/08, 24 h
[12] = system: Staphylococcus aureus; experiment: Antibacterial activity against Staphylococcus aureus CCM 4516/08 after 48 hrs by microdilution broth method; format: functional; settings: CCM 4516/08, 48 h
[13] = system: Staphylococcus aureus; experiment: Antibacterial activity against methicillin-resistant Staphylococcus aureus H 5996/08 after 24 hrs by microdilution broth method; format: functional; settings: H 5996/08, 24 h
[14] = system: Staphylococcus aureus; experiment: Antibacterial activity against methicillin-resistant Staphylococcus aureus H 5996/08 after 48 hrs by microdilution broth method; format: functional; settings: H 5996/08, 48 h
[15] = system: Staphylococcus epidermidis; experiment: Antibacterial activity against Staphylococcus epidermidis H 6966/08 after 24 hrs by microdilution broth method; format: functional; settings: H 6966/08, 24 h
Outline: (§2)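 Mueller-Hinton broth microdilution (modified M07-A07), pH 7.4 (±0.2). Compounds dissolved in DMSO, tested at final 500 to 0.49 µmol/L. Inoculum in sterile water matched to 0.5 McFarland. Incubated in the dark, humid atmosphere, 35 °C, read at 24 and 48 h visually and at 540 nm. MIC taken as ≥95% growth reduction (IC95) versus control.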

[16] = system: Staphylococcus epidermidis; experiment: Antibacterial activity against Staphylococcus epidermidis H 6966/08 after 48 hrs by microdilution broth method; format: functional; settings: H 6966/08, 48 h; outline: as §2
[17] = system: Enterococcus sp.; experiment: Antibacterial activity against Enterococcus sp. J 14365/08 after 24 hrs by microdilution broth method; format: functional; settings: J 14365/08, 24 h; outline: as §2
[18] = system: Enterococcus sp.; experiment: Antibacterial activity against Enterococcus sp. J 14365/08 after 48 hrs by microdilution broth method; format: functional; settings: J 14365/08, 48 h; outline: as §2
[19] = system: Escherichia coli; experiment: Antibacterial activity against Escherichia coli CCM4517 after 24 hrs by microdilution broth method; format: functional; settings: CCM4517, 24 h; outline: as §2
[20] = system: Escherichia coli; experiment: Antibacterial activity against Escherichia coli CCM4517 after 48 hrs by microdilution broth method; format: functional; settings: CCM4517, 48 h; outline: as §2
[21] = system: Klebsiella pneumoniae; experiment: Antibacterial activity against Klebsiella pneumoniae D 11750/08 after 24 hrs by microdilution broth method; format: functional; settings: D 11750/08, 24 h; outline: as §2
[22] = system: Klebsiella pneumoniae; experiment: Antibacterial activity against Klebsiella pneumoniae D 11750/08 after 48 hrs by microdilution broth method; format: functional; settings: D 11750/08, 48 h; outline: as §2
[23] = system: Klebsiella pneumoniae; experiment: Antibacterial activity against ESBL-positive Klebsiella pneumoniae J 14368/08 after 24 hrs by microdilution broth method; format: functional; settings: J 14368/08, 24 h; outline: as §2
[24] = system: Klebsiella pneumoniae; experiment: Antibacterial activity against ESBL-positive Klebsiella pneumoniae J 14368/08 after 48 hrs by microdilution broth method; format: functional; settings: J 14368/08, 48 h; outline: as §2
[25] = system: Pseudomonas aeruginosa; experiment: Antibacterial activity against Pseudomonas aeruginosa CCM 1961 after 24 hrs by microdilution broth method; format: functional; settings: CCM 1961, 24 h; outline: as §2
[26] = system: Pseudomonas aeruginosa; experiment: Antibacterial activity against Pseudomonas aeruginosa CCM 1961 after 48 hrs by microdilution broth method; format: functional; settings: CCM 1961, 48 h; outline: as §2
[27] = system: Candida albicans; experiment: Antifungal activity against Candida albicans ATCC 44859 after 24 hrs by microdilution broth method; format: functional; settings: ATCC 44859, 24 h
Outline: (§3)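 CLSI M27-A3 broth microdilution in RPMI 1640 with glutamine, buffered to pH 7.0 with MOPS; DMSO diluent. Yeast inoculum 5 × 10^3 ± 0.2 CFU/mL. Moulds grown on Sabouraud agar 3–10 days before spore harvest, final inoculum 0.5-5 × 10^4 CFU/mL, checked in a Bürker chamber. Incubated dark, humid, 35 °C, read at 24 and 48 h visually and at 540 nm. MIC taken as ≥80% (yeasts) or ≥50% (filamentous) growth reduction versus control.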

[28] = system: Candida albicans; experiment: Antifungal activity against Candida albicans ATCC 44859 after 48 hrs by microdilution broth method; format: functional; settings: ATCC 44859, 48 h; outline: as §3
[29] = system: Candida tropicalis; experiment: Antifungal activity against Candida tropicalis 156 after 24 hrs by microdilution broth method; format: functional; settings: Candida tropicalis, 156, 24 h; outline: as §3
[30] = system: Candida tropicalis; experiment: Antifungal activity against Candida tropicalis 156 after 48 hrs by microdilution broth method; format: functional; settings: Candida tropicalis, 156, 48 h; outline: as §3
[31] = system: Pichia kudriavzevii; experiment: Antifungal activity against Candida krusei E28 after 24 hrs by microdilution broth method; format: functional; settings: E28, 24 h; outline: as §3
[32] = system: Pichia kudriavzevii; experiment: Antifungal activity against Candida krusei E28 after 48 hrs by microdilution broth method; format: functional; settings: E28, 48 h; outline: as §3
[33] = system: Nakaseomyces glabratus; experiment: Antifungal activity against Candida glabrata 20/I after 24 hrs by microdilution broth method; format: functional; outline: as §3
[34] = system: Nakaseomyces glabratus; experiment: Antifungal activity against Candida glabrata 20/I after 48 hrs by microdilution broth method; format: functional; outline: as §3
[35] = system: Trichosporon asahii; experiment: Antifungal activity against Trichosporon asahii 1188 after 24 hrs by microdilution broth method; format: functional; settings: Trichosporon asahii, 1188, 24 h; outline: as §3
[36] = system: Trichosporon asahii; experiment: Antifungal activity against Trichosporon asahii 1188 after 48 hrs by microdilution broth method; format: functional; settings: Trichosporon asahii, 1188, 48 h; outline: as §3
[37] = system: Aspergillus fumigatus; experiment: Antifungal activity against Aspergillus fumigatus 231 after 24 hrs by microdilution broth method; format: functional; settings: Aspergillus fumigatus, 231, 24 h; outline: as §3
[38] = system: Aspergillus fumigatus; experiment: Antifungal activity against Aspergillus fumigatus 231 after 48 hrs by microdilution broth method; format: functional; settings: Aspergillus fumigatus, 231, 48 h; outline: as §3
[39] = system: Lichtheimia corymbifera; experiment: Antifungal activity against Absidia corymbifera 272 after 24 hrs by microdilution broth method; format: functional; settings: Lichtheimia corymbifera, 272, 24 h; outline: as §3
[40] = system: Lichtheimia corymbifera; experiment: Antifungal activity against Absidia corymbifera 272 after 48 hrs by microdilution broth method; format: functional; settings: Lichtheimia corymbifera, 272, 48 h; outline: as §3
[41] = system: Trichophyton mentagrophytes; experiment: Antifungal activity against Trichophyton mentagrophytes 445 after 24 hrs by microdilution broth method; format: functional; settings: Trichophyton mentagrophytes, 445, 24 h
[42] = system: Trichophyton mentagrophytes; experiment: Antifungal activity against Trichophyton mentagrophytes 445 after 48 hrs by microdilution broth method; format: functional; settings: Trichophyton mentagrophytes, 445, 48 h
[43] = system: HepG2; experiment: Cytotoxicity against human HepG2 cells after 24 hrs […]; format: cell-based; settings: HepG2, 24 h
[44] = Selectivity index, ratio of CI50 for human HepG2 cells to MIC100 for Mycobacterium tuberculosis H37Rv 331/88

O=C(Nc1cc(C(F)(F)F)cc(C(F)(F)F)c1)c1ccc([N+](=O)[O-])cc1O
MIC [1]: 4 µM (≈ 1.58 µg/mL)
MIC [2]: 8 µM (≈ 3.15 µg/mL)
MIC [3]: 32 µM (≈ 12.6 µg/mL)
MIC [4]: 32 µM (≈ 12.6 µg/mL)
MIC [5]: 8 µM (≈ 3.15 µg/mL)
MIC [6]: 16 µM (≈ 6.31 µg/mL)
MIC [7]: 16 µM (≈ 6.31 µg/mL)
MIC [8]: 16 µM (≈ 6.31 µg/mL)
MIC [9]: 16 µM (≈ 6.31 µg/mL)
MIC [10]: 16 µM (≈ 6.31 µg/mL)
MIC [11]: 1.95 µM (≈ 0.769 µg/mL)
MIC [12]: 1.95 µM (≈ 0.769 µg/mL)
MIC [13]: 0.98 µM (≈ 0.386 µg/mL)
MIC [14]: 0.98 µM (≈ 0.386 µg/mL)
MIC [15]: 1.95 µM (≈ 0.769 µg/mL)
MIC [16]: 1.95 µM (≈ 0.769 µg/mL)
MIC [17]: 62.5 µM (≈ 24.6 µg/mL)
MIC [18]: 125 µM (≈ 49.3 µg/mL)
MIC [19]: > 500 µM
MIC [20]: > 500 µM
MIC [21]: > 500 µM
MIC [22]: > 500 µM
MIC [23]: > 500 µM
MIC [24]: > 500 µM
MIC [25]: > 500 µM
MIC [26]: > 500 µM
MIC [27]: > 500 µM
MIC [28]: > 500 µM
MIC [29]: > 500 µM
MIC [30]: > 500 µM
MIC [31]: > 500 µM
MIC [32]: > 500 µM
MIC [33]: > 500 µM
MIC [34]: > 500 µM
MIC [35]: > 500 µM
MIC [36]: > 500 µM
MIC [37]: > 500 µM
MIC [38]: > 500 µM
MIC [39]: > 500 µM
MIC [40]: > 500 µM
MIC [41]: > 500 µM
MIC [42]: > 500 µM
IC50 [43]: 4.4 µM
Selectivity Index [44]: 0.55
